Assay outcomes (PubChem BioAssay)
Shown are actives, neighbours in structure and some others; about 2.2% of the full set was active somewhere.
Runt-SMMHC FRET = inhibitors of human RUNX1 Runt domain binding to CBFb-SMMHC | Cerulean-Runt/Venus-CBFb-SMMHC FRET ratio 530/480, 1 h | 220,000 tested, 0.74% active | Q01196+Q13951 | inhibition, % at 20 µM;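 active = mean inhibition across duplicate retests at 20 µM reaching about 50%, limit read from the data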;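 also: 0% = DMSO wells and 100% = wells with excess untagged CBFb-SMMHC; inhibitors lower the FRET ratio by blocking Runt binding to CBFb-SMMHC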
RanGTP-Imp inh = inhibitors of RanGTP-importin-beta interaction, primary screen, biochemical, FRET, CFP-Ran, YFP-importin-beta, homogeneous. AID 2216. 300,000 tested, 1.1% active. cell-free CFP-Ran/YFP-importin-beta FRET ratio. inhibition, % (concentration not given with the values);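 active = more than half of the replicate wells show a fall in the fluorescence ratio signal beyond about 16%, limit read from the data, passing the limit was not always enough; inconclusive = exactly half of the replicate wells pass the set limit; inactive = fewer than half of replicates pass the limit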;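 also: 0% = DMSO wells and 100% = Ran loaded with GDP instead of GTP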
Runt-CBFb FRET = blocks binding of human RUNX1 Runt domain to CBFb. Q01196+Q13951. Cerulean-Runt/Venus-CBFb FRET ratio 530/480, 1 h. inhibition, % at 20 µM. 220,000 tested, 0.46% active;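 active = inhibition over about 50% at 20 µM in the single-dose screen, limit read from the data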;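 also: 0% = DMSO wells and 100% = excess unlabeled CBFb competitor control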
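Assay system: Cerulean-tagged RUNX1 Runt domain (FRET donor) fusion protein / Amount: 100 nM each of Venus-CBFb and Cerulean-Runt domain / Medium: Tris buffer pH 7.5 with salts and BSA / Also added: Venus-CBFb 100 nM / Schedule: 1 h complex formation plus 1 h compound treatment, room temperature / Signal: FRET fluorescence / Read-out: loss of energy transfer signal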
TbHK1 inh = T. brucei hexokinase 1 inhibition; recombinant TbHK1, G6PDH-coupled NADH A340; inhibition, % at 10 µM; 220,000 tested, 0.11% active; AID 1430;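 active = inhibition of 50% or more in the single-dose primary screen; inactive = inhibition below 50%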
14-3-3 Bad PPI = disrupts binding of bovine 14-3-3 zeta to phospho-Bad peptide; TR-FRET 14-3-3zeta/Dy647-pBad peptide displacement, 1 h; inhibition, % at 21.7 µM; 220,000 tested, 0.71% active;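 active = inhibition above about 70%, limit read from the data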;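 also: 0% = full 14-3-3 plus peptide FRET controls and 100% = background without 14-3-3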
Target sequence (P63103 whole entry, looked up): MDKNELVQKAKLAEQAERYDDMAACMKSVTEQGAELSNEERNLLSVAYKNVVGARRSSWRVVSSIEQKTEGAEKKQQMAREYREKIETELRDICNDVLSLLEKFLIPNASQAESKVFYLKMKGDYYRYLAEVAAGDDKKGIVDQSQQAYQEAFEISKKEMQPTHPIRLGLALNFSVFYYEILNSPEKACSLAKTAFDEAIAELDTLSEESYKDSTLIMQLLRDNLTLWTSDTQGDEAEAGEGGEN
Hck Nef HTS = inhibitors of human Hck kinase activated by Nef | Recombinant Hck-YEEI plus Nef, Z-Lyte FRET kinase assay | inhibition, % at 20 µM | 220,000 tested, 0.68% active | P08631 | AID 463187;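 active = Hck-Nef kinase inhibition above about 50%, limit read from the data; inactive = inhibition below that limit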;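 also: 0% = DMSO with Hck plus Nef and 100% = Hck alone without Nef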
* hit, by the source's call; [ ] = remark or other dose.

What do the screens show for `COCCCn1c(C(=O)N2CC(C)OC(C)C2)cc2c(=O)n3cccc(C)c3nc21` (stereo not given)?
RanGTP-Imp inh: 2

How did CC[N+]1=CN(c2ccccc2)C(C)=CC1(C)C do in these assays?
Runt-SMMHC FRET: 7; RanGTP-Imp inh: 1; Runt-CBFb FRET: -6; TbHK1 inh: 1; 14-3-3 Bad PPI: 82*[fluorescence artefact?]; Hck Nef HTS: 5

How did O=C(CSc1cccc[n+]1[O-])Nc1cc([N+](=O)[O-])ccc1Cl do in these assays?
Runt-SMMHC FRET: -4; RanGTP-Imp inh: -2; Runt-CBFb FRET: 0; TbHK1 inh: -4; 14-3-3 Bad PPI: -6; Hck Nef HTS: 4

What do the screens show for `CN(C)[C@@H]1C(=O)C(C(=O)NCN2CCCC2)=C(O)[C@@]2(O)C(=O)C3=C(O)c4c(O)cccc4[C@@](C)(O)C3CC12` (stereo not given in full)?
Runt-SMMHC FRET: 9; Runt-CBFb FRET: 8; TbHK1 inh: -7; 14-3-3 Bad PPI: 85*; Hck Nef HTS: 15

What do the screens show for `COc1ccc(C(=O)N2CCN(c3nc4cc(C)ccc4cc3C#N)CC2)c(OC)c1`?
Runt-SMMHC FRET: 10; RanGTP-Imp inh: 3; Runt-CBFb FRET: 8; TbHK1 inh: -6; 14-3-3 Bad PPI: 0; Hck Nef HTS: 3

What do the screens show for `CCCc1cc(C(=O)Cc2ccc(F)cc2)c(O)cc1O`?
Runt-SMMHC FRET: -3; RanGTP-Imp inh: -2; Runt-CBFb FRET: -2; TbHK1 inh: -22; 14-3-3 Bad PPI: -8; Hck Nef HTS: -12

Results for COc1ccc(CN2C(=O)CN=C2Nc2cccc(C)c2C)cc1 ?
Runt-SMMHC FRET: 2; RanGTP-Imp inh: 0; Runt-CBFb FRET: -2; TbHK1 inh: -5; 14-3-3 Bad PPI: 82*; Hck Nef HTS: 0

Results for c1ccc2c(c1)oc1c(N3CCOCC3)ncnc12 ?
Runt-SMMHC FRET: -2; RanGTP-Imp inh: -1; Runt-CBFb FRET: -1; TbHK1 inh: -9; 14-3-3 Bad PPI: 81*; Hck Nef HTS: 1

What do the screens show for `COCCNc1oc(/C=C/c2ccccc2)nc1C#N`?
Runt-SMMHC FRET: 33; RanGTP-Imp inh: 2; Runt-CBFb FRET: 10; TbHK1 inh: -57; 14-3-3 Bad PPI: 1; Hck Nef HTS: 67*

How did Cc1c(O)ccc2c(CN3CCOCC3)cc(=O)oc12 do in these assays?
RanGTP-Imp inh: 53*

What do the screens show for `Nc1cccc2c1C(=O)N(CCOc1ccccc1F)C2=O`?
RanGTP-Imp inh: 42*

How did Cc1ccc(C)c(S(=O)(=O)Nc2cc(SCC(=O)O)c(O)c3ccccc23)c1 do in these assays?
Runt-SMMHC FRET: 2; Runt-CBFb FRET: 30; TbHK1 inh: 31; 14-3-3 Bad PPI: 84*[fluorescence artefact?]; Hck Nef HTS: 33

What do the screens show for `Cc1nnc(SCC(=O)Nc2ccc([N+](=O)[O-])cc2)n1C`?
RanGTP-Imp inh: 0

How did O=C(O)c1cccc(N/N=C/c2cccnc2)c1 do in these assays?
Runt-SMMHC FRET: 2; RanGTP-Imp inh: 34*; Runt-CBFb FRET: -2; TbHK1 inh: -20; 14-3-3 Bad PPI: -24; Hck Nef HTS: 19

How did Cc1ccc(-c2cc(-c3ccccc3)c3c(N)c(S(C)(=O)=O)sc3n2)cc1 do in these assays?
Runt-SMMHC FRET: 89*; RanGTP-Imp inh: -4; Runt-CBFb FRET: 40; TbHK1 inh: -16; 14-3-3 Bad PPI: -5; Hck Nef HTS: 2

Results for CC(O)[C@@H](NC(=O)C1CCC(CNC(=O)[C@H](Cc2ccccc2)NC(=O)OC(C)(C)C)CC1)C(=O)O (stereo not given in full) ?
RanGTP-Imp inh: 1

Results for CCN(CC)c1ccc(/C=C/c2ccc3ccc(OC)cc3[n+]2CC)cc1 ?
RanGTP-Imp inh: 3

How did O=c1c(O)c(-c2ccc3c(c2)OCO3)oc2ccccc12 do in these assays?
Runt-SMMHC FRET: -53; RanGTP-Imp inh: 32*; Runt-CBFb FRET: -22; TbHK1 inh: -14; 14-3-3 Bad PPI: 13; Hck Nef HTS: -4

What do the screens show for `CCOc1ccc2nc(NCCCO)[nH]c2c1`?
Runt-SMMHC FRET: -3; RanGTP-Imp inh: -2; Runt-CBFb FRET: 0; TbHK1 inh: -9; 14-3-3 Bad PPI: -4; Hck Nef HTS: -1

Results for Cc1ccc(OCC(=O)Oc2ccc(C)c(C)c2)cc1 ?
RanGTP-Imp inh: -1

What do the screens show for `CC(=O)N1c2ccccc2C2(O)N=C(C)SC12` (stereo not given)?
Runt-SMMHC FRET: 52*; Runt-CBFb FRET: 20; TbHK1 inh: 36; 14-3-3 Bad PPI: -35; Hck Nef HTS: -1

What do the screens show for `Cc1ccc(NC(=O)C(OC(=O)c2ccccc2Cl)c2ccccc2)cc1Cl` (stereo not given)?
Runt-SMMHC FRET: 0; RanGTP-Imp inh: -4; Runt-CBFb FRET: 2; TbHK1 inh: 5; 14-3-3 Bad PPI: 7; Hck Nef HTS: -1

What do the screens show for `O=C(Nc1ccc(Nc2ccncc2)cc1)c1ccc(Nc2ccnc3ccc([N+](=O)[O-])cc23)cc1`?
Runt-SMMHC FRET: 57*; RanGTP-Imp inh: 6; Runt-CBFb FRET: 14; TbHK1 inh: -35; 14-3-3 Bad PPI: 82*; Hck Nef HTS: -163

How did NNC(=S)Nc1cc(S(=O)(=O)N2CCOCC2)ccc1N1CCOCC1 do in these assays?
Runt-SMMHC FRET: 1; RanGTP-Imp inh: 1; Runt-CBFb FRET: 2; TbHK1 inh: -3; 14-3-3 Bad PPI: 94*; Hck Nef HTS: 8

What do the screens show for `CCCOc1nc(SCCC)nc2c1cnn2-c1ccccc1`?
Runt-SMMHC FRET: -1; RanGTP-Imp inh: inconclusive; Runt-CBFb FRET: -2; TbHK1 inh: 15; 14-3-3 Bad PPI: -8; Hck Nef HTS: 6

Results for Cc1ccc(S(=O)(=O)NC(C(=O)Oc2ccc3c(C(F)(F)F)cc(=O)oc3c2)c2ccccc2)cc1 (stereo not given) ?
Runt-SMMHC FRET: 59*; RanGTP-Imp inh: 36*; Runt-CBFb FRET: 19; TbHK1 inh: -12; 14-3-3 Bad PPI: 5; Hck Nef HTS: -1

Results for CCOC(=O)C1CCCN(C(=O)COc2ccccc2O)C1 (stereo not given) ?
Runt-SMMHC FRET: 1; RanGTP-Imp inh: -3; Runt-CBFb FRET: 4; TbHK1 inh: -1; 14-3-3 Bad PPI: 2; Hck Nef HTS: 0

What do the screens show for `Cn1cccc1CNCc1ccccc1Cl`?
Runt-SMMHC FRET: 1; RanGTP-Imp inh: 4; Runt-CBFb FRET: -2; TbHK1 inh: 6; 14-3-3 Bad PPI: 17; Hck Nef HTS: 1
